One data set relates to MDA-MB-231 cells. The data set can be described thus: MTT cell viability assay, MDA-MB-231. It is filed as cell-based, human. In outline: (§1)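 Media: Hep G2 in MEM, MIA PaCa-2 in DMEM, MDA-MB-231 in DMEM/F-12, each with 10% FBS and antibiotics. Cells were seeded at 6 × 10^3 per well and kept 48 h at 37 °C, 5% CO2. Medium was renewed, then compound was added (DMSO ≤0.2%, vehicle-matched) for 48 h in triplicate wells. MTT (1 mg mL−1) ran 3 h; formazan was dissolved in DMSO and read at 595 nm versus untreated wells. IC50 came from a four-parameter variable-slope fit, ≥3 independent experiments. Hypoxic MDA-MB-231 cells were kept at 1.5% O2 for ≥2 passages beforehand.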
A general note: Tetrazolium dyes change colour on reduction, which living cells bring about.

For another data set, the system named is Hep G2 cells. The data set can be described thus: MTT cell viability assay, Hep G2. The note with it: read-out: IC50 ± SD, Hep G2, 48 h, normoxia (∼15% O2). It is filed as cell-based, human. Summed up:
as §1

The next data set deals with MIA PaCa-2 cells. The data set is described as follows: MTT cell viability assay, MIA PaCa-2. Format: cell-based, human. The note with it: read-out: IC50 ± SD, MIA PaCa-2, 48 h, normoxia (∼15% O2). In outline: as §1
The subject of data set [1] is microtubule network in MDA-MB-231 cells. The data set can be described thus: Immunofluorescence study of microtubule network disruption. It is filed as cell-based, human. The note with it: 12 h; cisplatin 50 μM, colchicine 100 nM (controls). Summed up: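 5 × 10^4 MDA-MB-231 cells were grown on glass coverslips for 48 h, then treated 12 h (vehicle 0.1% DMSO). Fixation used 4% paraformaldehyde for 10 min and 100 mM glycine quench, followed by 3% BSA/PBST block for 20 min. Rabbit monoclonal anti-α-tubulin (1:400, 2 h) was followed by AlexaFluor 488 anti-rabbit (1:1000, 2 h, dark) and DAPI mount. Confocal imaging used a 63× objective. Microtubule-network perimeter was averaged over ≥10 treated versus ≥10 untreated cells and expressed as relative perimeter.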

The nature of data set [2]: Solution stability study by 1H NMR. Format: physicochemical. The following applies: DMSO-d6/phosphate buffer 3:7 (v/v), within 12 h. In outline:
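Complexes were monitored by 1H NMR in DMSO-d6 or DMF-d7 mixed 1:9 (v/v) with degassed 20 mM phosphate buffer (pD 7.4, 4 mM NaCl). Spectra were taken at 25 °C at time points up to 24 h. Free ligands were monitored in DMSO-d6/phosphate buffer 3:7 (v/v).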

Like-named read-outs stand apart in the source and are kept apart here.

Turning to `[NH2][Pt]([NH2])([Cl])[Cl]` [CDDP, cisplatin, reference compound], the IC50 (commonly the concentration that gives 50% inhibition) in the data set with MDA-MB-231 cells (read-out: IC50 ± SD, MDA-MB-231 (hypo), 48 h, hypoxia (1.5% O2)) was 37.8 ± 2.3 µM; in the data set on MDA-MB-231 cells (read-out: IC50 ± SD, MDA-MB-231, 48 h, normoxia (∼15% O2)) it was 37.2 ± 2.5 µM; in the data set with Hep G2 cells, 14.3 ± 0.8 µM; in the data set with MIA PaCa-2 cells, 31.8 ± 4.8 µM. Besides, in data set [1], the “disruption of the microtubule network” value is on record as “did not observe any disruption of the microtubule formation”.
Consider `COc1cc2c(c(OC)c1OC)-c1ccc(OC)c(=O)cc1[C@@H](NC(C)=O)CC2` [colchicine, reference compound], for which the “disruption of the microtubule network” value in data set [1] is “exhibited microtubule network damage”.
Take `COc1cc(N=Cc2ccccc2O)cc(OC)c1OC` [Complex L1, 2-{[(3,4,5-Trimethoxyphenyl)imino]-methyl}phenol]: the “hydrolysis of ligand into amine and aldehyde” value in data set [2] is on record as approximately 80%.
In the case of `COc1cccc(C=Nc2cc(OC)c(OC)c(OC)c2)c1O` [Complex L3, 2-Methoxy-6-{[(3,4,5-trimethoxyphenyl)imino]-methyl}phenol], the “hydrolysis of ligand into amine and aldehyde” value in data set [2] is approximately 80%.

(Values after publication PMC7165017 (Inorganic chemistry, 2019).)
